Legend:
[1] = target: T1, RGS17ΔN–Gαo interaction in HEK293T cells (Homo sapiens, UniProt Q9UGC6); test: Confocal localization of GFP-RGS17ΔN cotransfected with hGαo; type: cell-based; conditions: for delocalization of RGS17ΔN from the cell membrane: 100 µM; for delocalization of RGS17ΔN from the cell membrane, GFP signal quantification: 10 µM, longer time course
T1 sequence (Q9UGC6 61-210): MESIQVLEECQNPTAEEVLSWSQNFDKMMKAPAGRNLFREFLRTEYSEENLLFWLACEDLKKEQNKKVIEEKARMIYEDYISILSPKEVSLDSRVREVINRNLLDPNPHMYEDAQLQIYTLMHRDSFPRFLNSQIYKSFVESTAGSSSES

[2] = tested on: RGS17ΔN–Gαo interaction in HEK293T cells; test: as above; type: cell-based; conditions: 100 µM, imaging time course
RGS17 [3] = target: T2, RGS17 (Homo sapiens, UniProt Q9UGC6); test: Differential scanning fluorimetry; type: binding; conditions: DSF
T2 sequence (Q9UGC6 72-206 limits assumed): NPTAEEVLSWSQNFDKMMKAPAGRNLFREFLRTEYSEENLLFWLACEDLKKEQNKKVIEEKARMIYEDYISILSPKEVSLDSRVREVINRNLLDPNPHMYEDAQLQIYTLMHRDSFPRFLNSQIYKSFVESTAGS

RGS17 [4] = target: T2, RGS17; test: Isothermal titration calorimetry; type: binding; conditions: for change in enthalpy ΔH / entropic change TΔS / protein:ligand binding stoichiometry / ΔG binding: ITC
RGS17ΔN (1ZV4 construct) = target: T3, RGS17ΔN (1ZV4 construct) (Homo sapiens, UniProt Q9UGC6); test: Covalent modification of RGS17 by ESI-TOFMS; type: binding; conditions: ESITOFMS, 5:1 test compound to RGS17, 72 h
T3 sequence (Q9UGC6 72-206): T2 sequence (Q9UGC6 72-206 limits assumed)
Method in brief: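 Protein: RGS17ΔN (1ZV4 construct) at 20 µM in 25 mM HEPES, 100 mM NaCl, 5% DMSO, pH 8. Incubated at 4 °C for 72 h with or without 100 µM test compound. Dialysed 24 h at 4 °C against 25 mM NH4HCO3 and 100 µM NaCl to remove noncovalent compound, with a second dialysis for some compounds. Analysed by direct-infusion positive-mode ESI-TOF with spectral deconvolution.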

[5] = target: T4, RGS17–Gαo interaction in HEK293T cells (Homo sapiens, UniProt Q9UGC6); test: Confocal localization of GFP full-length RGS17 cotransfected with Gαo; type: cell-based; conditions: 100 µM, 10 min
T4 sequence (Q9UGC6 1-210): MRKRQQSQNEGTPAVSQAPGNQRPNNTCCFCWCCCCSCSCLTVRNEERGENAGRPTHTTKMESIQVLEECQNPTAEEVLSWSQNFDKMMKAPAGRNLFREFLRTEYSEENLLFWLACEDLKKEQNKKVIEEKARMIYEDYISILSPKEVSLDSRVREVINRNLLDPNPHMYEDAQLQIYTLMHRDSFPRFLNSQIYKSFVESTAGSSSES
Method in brief: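 HEK293T cells were plated at 25 000 per well on poly-D-lysine-coated glass-bottom plates and held overnight at 37 °C, 5% CO2. They were cotransfected with hGαo (pcDNA 3.1(+)) and pAcGFP-RGS17FL using Lipofectamine 2000. At 24 h the medium was replaced with serum-free, phenol-red-free DMEM. Test compound was added at 2× in that medium to give 1× final (0.07–0.8% DMSO). Live cells were imaged by confocal microscopy.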

A549 lung tumor cells = test: Growth of A549 lung tumor cells; type: cell-based; conditions: up to 1 µM, 6 days in culture, relative to DMSO control
Method in brief: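 Subconfluent A549 cells were trypsinized, counted and plated at 1000 per well in 24-well plates, then left to attach overnight. Triplicate wells received test compound or matched DMSO (≤0.2% final). Confluence was imaged every 2 h for 6 days, with images checked to exclude morphology effects. Change in confluence was expressed relative to DMSO and plotted against concentration. IC50 was solved by linear regression at 0.5 relative growth.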

PC3E cells = test: Prostate tumor cell growth, PC3E; type: cell-based; conditions: for inhibition of PC3E cell growth: dose-response; for sensitization of PC3E cells by overexpression of RGS17: transient transfection, data not shown
TEM4-18 cells = test: Prostate tumor cell growth, TEM4-18; type: cell-based; conditions: dose-response
RWPE-1 cells = test: Prostate cell growth, RWPE-1; type: cell-based; conditions: immortalized epithelial, normal cells
CREB phosphorylation = CREB phosphorylation upon stimulation with forskolin; type: cell-based; conditions: compared to DMSO-treated controls, data not shown
[6] = Solubility in aqueous buffer for ITC; type: physicochemical; conditions: at the high concentration needed for the ITC experiment
Gα protein = Gα protein (Homo sapiens, UniProt P09471); test: Differential scanning fluorimetry; type: binding; conditions: DSF, data not shown
Gα protein, sequence (P09471 whole entry): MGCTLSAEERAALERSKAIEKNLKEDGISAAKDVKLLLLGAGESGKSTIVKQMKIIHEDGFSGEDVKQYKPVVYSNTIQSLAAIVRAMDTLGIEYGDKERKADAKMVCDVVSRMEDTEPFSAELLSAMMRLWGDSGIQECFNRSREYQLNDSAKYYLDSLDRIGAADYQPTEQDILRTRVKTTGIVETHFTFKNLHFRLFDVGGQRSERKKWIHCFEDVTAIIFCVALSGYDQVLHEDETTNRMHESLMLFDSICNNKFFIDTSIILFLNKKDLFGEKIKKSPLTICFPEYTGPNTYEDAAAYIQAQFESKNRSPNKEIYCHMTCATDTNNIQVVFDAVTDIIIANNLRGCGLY

## Cc1ccc(-n2sc(=O)n(Cc3ccc(F)cc3)c2=O)cc1 [CCG-50014, reference compound]
[1]
  delocalization of RGS17ΔN from the cell membrane: did not result in RGS17ΔN delocalization from the membrane
[2]
  gross morphological changes indicative of cytotoxicity: significant cell shrinkage

## C[n+]1cc2c3c(ccc2c2ccc4cc5c(cc4c21)OCO5)OCO3 [compound 1, sanguinarine]
RGS17 [3]
  melting temperature (Tm) shift for RGS17: only minor melting temperature (Tm) shifts
RGS17 [4]
  Kd: 1000 nM
  change in enthalpy ΔH: -0.148 kcal/mol
  entropic change TΔS: 8.0202 kcal/mol
  protein:ligand binding stoichiometry: 0.82
  ΔG binding: -8.168 kcal/mol
RGS17ΔN (1ZV4 construct)
  covalent adduct formation with RGS17: could not be detected
[5]
  localization of GFP full-length RGS17: remained at the membrane
[1]
  delocalization of RGS17ΔN from the cell membrane, GFP signal quantification: loss of this enrichment at T = final
  delocalization of RGS17ΔN from the cell membrane: disrupt RGS17–Gα interaction
[2]
  gross morphological changes indicative of cytotoxicity: lack of gross morphological changes
A549 lung tumor cells
  inhibition of A549 cell growth: sub-micromolar inhibition
PC3E cells
  inhibition of PC3E cell growth: inhibited the growth
  sensitization of PC3E cells by overexpression of RGS17: did not result in a sensitization
TEM4-18 cells
  inhibition of TEM4-18 cell growth: inhibited the growth
RWPE-1 cells
  growth arrest of RWPE-1 cells: caused growth arrest
CREB phosphorylation
  reduction of CREB phosphorylation: trended toward the proposed mechanism

## CC1=C(O)C(=O)C=C2C1=CC=C1[C@@]2(C)CC[C@@]2(C)[C@@H]3C[C@](C)(C(=O)O)CC[C@]3(C)CC[C@]12C [compound 2, celastrol]
RGS17 [3]
  melting temperature (Tm) shift for RGS17: only minor melting temperature (Tm) shifts
[6]
  solubility in aqueous buffer: not soluble
RGS17ΔN (1ZV4 construct)
  covalent adduct formation with RGS17: both singly and doubly adducted species
[1]
  delocalization of RGS17ΔN from the cell membrane, GFP signal quantification: loss of this enrichment at T = final
  delocalization of RGS17ΔN from the cell membrane: disrupt RGS17–Gα interaction
[2]
  gross morphological changes indicative of cytotoxicity: lack of gross morphological changes
A549 lung tumor cells
  inhibition of A549 cell growth: sub-micromolar inhibition
PC3E cells
  inhibition of PC3E cell growth: inhibited the growth
  sensitization of PC3E cells by overexpression of RGS17: did not result in a sensitization
TEM4-18 cells
  inhibition of TEM4-18 cell growth: inhibited the growth
RWPE-1 cells
  growth arrest of RWPE-1 cells: caused growth arrest

## CC(C)=CCC[C@]1(C)C=Cc2c(O)c3c(c(CC=C(C)C)c2O1)O[C@]12C(=C[C@@H]4C[C@H]1C(C)(C)O[C@@]2(C/C=C(/C)C(=O)O)C4=O)C3=O [compound 3, (−)-gambogic acid]
Gα protein
  shift in Tm for the G protein: drastic negative shift

## O=c1c(-c2cc(O)c(O)c(O)c2)coc2cc(O)c(O)c(O)c12 [compound 4, irigenol]
RGS17 [3]
  melting temperature (Tm) shift for RGS17: only minor melting temperature (Tm) shifts
RGS17 [4]
  change in enthalpy ΔH: -2.158 kcal/mol
  entropic change TΔS: 6.2313 kcal/mol
  protein:ligand binding stoichiometry: 0.33
  ΔG binding: -8.389 kcal/mol
RGS17ΔN (1ZV4 construct)
  covalent adduct formation with RGS17: could not be detected
[1]
  delocalization of RGS17ΔN from the cell membrane, GFP signal quantification: demonstrated the same trend
  delocalization of RGS17ΔN from the cell membrane: disrupt RGS17–Gα interaction
[2]
  gross morphological changes indicative of cytotoxicity: lack of gross morphological changes
A549 lung tumor cells
  inhibition of A549 cell growth: did not demonstrate any level of growth inhibition
CREB phosphorylation
  reduction of CREB phosphorylation: trended toward the proposed mechanism
